# From PubChem BioAssay
# In the library only some 3.5% were active in any assay of this set; here they are far more common.
# RGS4 inh: RGS4 inhibitors, primary screen, cell-based, HEK293 M3R inducible RGS4, calcium flux; Regulator of G-protein signaling 4 (Homo sapiens), P49798; Fluo-4 calcium flux; active compounds read high; triggered by carbachol at its EC20; B-score at 10 µM; 310,000 tested, 0.45% active; AID 463165, 2010;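 active = B-score, a plate-corrected calcium signal, over three deviations above library mean, with baseline fluorescence within five deviations of library mean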;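 also: RGS4 expression induced by doxycycline in cells with stable M3 receptor; B-score is computed from the integrated fluorescence ratio over baseline after carbachol; higher B-score means a larger calcium signal and so more RGS4 inhibition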
# Target sequence (P49798 whole entry, looked up): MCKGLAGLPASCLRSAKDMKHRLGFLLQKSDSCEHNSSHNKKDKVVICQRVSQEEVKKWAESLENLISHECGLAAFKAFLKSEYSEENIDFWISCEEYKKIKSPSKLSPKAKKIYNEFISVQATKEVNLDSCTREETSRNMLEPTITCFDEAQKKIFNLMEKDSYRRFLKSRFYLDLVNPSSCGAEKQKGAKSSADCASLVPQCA
# MrgX1 ag: agonists of human MrgX1 receptor, primary screen, HEK293 cells, Fluo-4 calcium flux; Fluo-4 calcium fluorescence, agonist mode; active compounds read high; B-score at 10 µM; 310,000 tested, 0.44% active; AID 588627, 2011;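 active = calcium response B-score plate-corrected fluorescence ratio at least 3 library SD, with starting fluorescence B-score inside 5 SD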
# Target sequence (Q96LB2 whole entry, looked up): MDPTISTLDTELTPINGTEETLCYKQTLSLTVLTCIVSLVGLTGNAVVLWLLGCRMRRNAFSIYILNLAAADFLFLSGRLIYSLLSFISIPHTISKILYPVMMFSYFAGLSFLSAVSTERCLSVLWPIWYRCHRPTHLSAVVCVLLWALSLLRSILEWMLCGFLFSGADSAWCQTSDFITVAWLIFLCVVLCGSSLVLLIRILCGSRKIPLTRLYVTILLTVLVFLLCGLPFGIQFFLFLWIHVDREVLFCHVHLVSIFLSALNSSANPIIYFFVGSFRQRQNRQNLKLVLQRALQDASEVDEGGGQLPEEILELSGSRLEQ
#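 Assay system: stable human MrgX1 HEK293 cell line. Quantity: 15,000 cells per well. Schedule: cells plated overnight, dye loaded 0.5 h 37 °C, 0.5 h room temperature. Detection: Fluo-4 NW calcium-flux fluorescence, kinetic read. Read-out basis: peak-minus-minimum fluorescence over baseline, converted to B scores. Control set: positive and negative control wells on each plate.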
# RGS4 act: RGS4 potentiators or activators, primary screen, cell-based, HEK293 M3R inducible RGS4, calcium flux; carbachol calcium flux Fluo4; active compounds read low; B-score at 10 µM; 310,000 tested, 0.92% active; AID 463111, 2010;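 active = B-score of the integrated calcium signal more than 4 SD below the library mean, with starting fluorescence not abnormally high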;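 also: negative B-score means reduced calcium response which marks RGS4 activation or potentiation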
#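 Test system: HEK293 cells with stable M3R and inducible RGS4; also added: carbachol at ECmax as muscarinic agonist stimulus; schedule: dye loading 30 min 37 °C, buffer rest 30 min RT; technique: kinetic calcium fluorescence imaging with Fluo4-AM dye, 2 µM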
# MrgX1 allo act: positive allosteric modulators of MrgX1, primary screen, HEK293 cells, Fluo-4 calcium flux; Mas-related G-protein coupled receptor member X1 (Homo sapiens), Q96LB2; FDSS; active compounds read high; B-score at 10 µM; 310,000 tested, 0.63% active; AID 588675, 2011;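 active = plate-corrected calcium response at least 3 library SD above typical, normal starting fluorescence, not activating the receptor alone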;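 also: compound read alongside a low EC10 to EC30 dose of BAM8-22 agonist; peak minus trough fluorescence over baseline measured at the second addition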
# MrgX1 antagonist: antagonists of human MrgX1 receptor, primary screen, HEK293 cells, Fluo-4 calcium flux; BAM8-22 antagonism; active compounds read low; B-score at 10 µM; Mas-related G-protein coupled receptor member X1 (Homo sapiens), Q96LB2; 310,000 tested, 1.3% active;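 active = calcium-response B-score plate-corrected more than 3 library SD below zero, starting fluorescence within 5 deviations, no agonist response on first addition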;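 also: peak minus trough fluorescence over baseline after final BAM8-22 challenge near maximal dose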
# MrgX1 ag confirm: MrgX1 receptor agonists, duplicate retest, confirmation, HEK293 cells, Fluo-4 calcium flux. Fluo-4 calcium fluorescence, FDSS. shares compounds with MrgX1 ag. activation, % at 10 µM. 600 tested, 78% active;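 active = calcium signal rise, corrected for plate position, at least 3 library SD high, with starting brightness within 5 such deviations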
# HEK293 Ca flux: nonspecific calcium signal in parental HEK293, confirmation, counter-screen for MrgX1 antagonist project, parental HEK293 cells, Fluo-4 calcium flux | shares compounds with MrgX1 antagonist | Fluo-4 calcium fluorescence, FDSS | fluorescence ratio F(max-min)/F0 at 10 µM | 4,000 tested, 2% active;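 active = duplicate-averaged calcium fluorescence ratio at least three times the standard deviation of buffer wells, a nonspecific response in parental cells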
# HEK293 Ca counter: calcium response in parental HEK293 cells, primary screen, counter-screen for MrgX1 allosteric activator project, cell-based, Fluo-4 calcium flux, duplicate | shares compounds with MrgX1 antagonist | Fluo-4 fluorescence ratio; active compounds read high | fluorescence ratio F(max-min)/F0 at 10 µM | 4,000 tested, 0.4% active;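 active = calcium fluorescence ratio, averaged over duplicates, at least 3 SD of the buffer-well ratio, meaning a nonspecific response in receptor-free cells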;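 also: untransfected parental HEK293 lacking MrgX1 used as counterscreen for MrgX1 allosteric activators; fluorescence change taken during the second addition on a kinetic imager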
# HEK293 Ca cntr2: calcium response in parental HEK293 cells, primary screen, counter-screen for MrgX1 agonist project, cell-based, Fluo-4 calcium flux, duplicate, agonist mode; Fluo-4 calcium fluorescence (FDSS); active compounds read high; 4,000 tested, 8.7% active; shares compounds with MrgX1 antagonist; fluorescence ratio F(max-min)/F0 at 10 µM;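 active = calcium fluorescence ratio at least three times the spread of buffer wells, meaning a non-specific response in parental cells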
# The depositor's hits bear a star; i = inactive; / = no result given.
SMILES,RGS4 inh,MrgX1 ag,RGS4 act,MrgX1 allo act,MrgX1 antagonist,MrgX1 ag confirm,HEK293 Ca flux,HEK293 Ca counter,HEK293 Ca cntr2
O=S(=O)(Nc1cccc(-c2ccc3nncn3n2)c1)c1cc(F)ccc1F,i,45*,i,i,i,204%*,i,i,i
Nc1c(C(=O)Nc2nc3ccccc3s2)sc2nc(-c3cccs3)ccc12,i,29*,i,i,i,157%*,i,i,i
Oc1c(C(c2ccccn2)N2CCCCC2)cc(Cl)c2cccnc12 (centres undefined),i,32*,i,i,i,97%*,i,i,i
Cc1cc(/C=C2\NC(=S)N(C)C2=O)ccc1N1CCCC1,i,91*,i,i,i,i,0.3*,i,203*
Cc1onc(-c2ccccc2)c1C(=O)NNC(=S)NC(=O)/C=C/c1ccccc1,i,95*,i,i,i,455%*,i,i,72*
COc1ccc(Cn2cnc([N+](=O)[O-])c2)cc1[N+](=O)[O-],i,i,i,i,i,/,/,/,/
CC(C)C[C@H](NC(=O)c1nc[nH]c1C(=O)NCCCCCNC(=O)OC(C)(C)C)C(=O)OCc1ccccc1,i,i,i,i,i,/,/,/,/
COc1cccc(CNC(=O)CCNS(=O)(=O)c2cccc3nonc23)c1,i,i,i,i,i,/,/,/,/
CCOC(=O)c1c(-c2ccccc2)csc1NC(=O)CSc1nnc(C)s1,i,i,i,i,i,/,/,/,/
CC1=C(C#N)C(=O)OC(C)(C)C1,i,i,i,i,i,/,/,/,/
COc1ccc(S(=O)(=O)N(CC(=O)NCc2ccccn2)Cc2ccccc2)cc1,i,i,i,i,i,/,/,/,/
CC1CCC(C(=O)c2c(O)c3ccccc3oc2=O)CC1 (centres undefined),i,69*,i,i,i,282%*,i,i,84*
C=C(C)CNC(=S)N/N=C/c1ccc(NC(C)=O)cc1,i,i,i,i,i,/,/,/,/
CC(=O)Nc1cc2c(cc1Br)OCCO2,i,i,i,i,i,/,/,/,/
COc1ccc(NC(=O)c2ccc(C)cc2)cc1,i,i,i,i,i,/,/,/,/
O=C(CN1CCOCC1)Nc1ccc2c(c1)OCO2,i,i,i,i,i,/,/,/,/
CCn1cnc2sc(C(=O)N3CCN(c4ccc(OC)cc4)CC3)c(C)c2c1=O,i,i,i,i,i,/,/,/,/
Cc1cc(N2CCCCC2)nc(NCc2ccccc2)n1,i,83*,i,i,i,340%*,i,i,i
CCn1cc([N+](=O)[O-])c(C(=O)N2N=C(c3ccccc3)CC2c2ccc([N+](=O)[O-])cc2)n1 (centres undefined),i,i,i,i,i,/,/,/,/
CCC(=O)NC(=S)NNC(=O)c1ccc([N+](=O)[O-])cc1,i,i,i,i,i,/,/,/,/
CN(c1ccccc1)c1nc(N2CCCC2)nc(-n2ccnc2)n1,i,48*,i,i,i,171%*,i,i,51*
C[N+](C)(C)CCOC(N)=O,/,118*,/,i,i,547%*,i,i,112*
Cc1cc(-c2ccccc2)[nH]c(=O)c1S(=O)(=O)c1ccccc1,i,i,i,i,i,/,/,/,/
Cc1cccc(C)c1NC(=O)C(=O)NCCc1c[nH]c2ccccc12,i,41*,i,i,i,i,i,49*,i
O=C1Cc2ccccc2Sc2c(OCCN3CCCCC3)cccc21,i,27*,i,i,i,203%*,i,i,i
SMILES,RGS4 inh,MrgX1 ag,RGS4 act,MrgX1 allo act,MrgX1 antagonist,MrgX1 ag confirm,HEK293 Ca flux,HEK293 Ca counter,HEK293 Ca cntr2
CCOc1ccc(NC(=O)Cc2ccc(NC3=NC4CS(=O)(=O)CC4S3)cc2)cc1 (centres undefined),i,i,i,i,i,/,/,/,/
C=CCNC(=S)N/N=C/c1ccc(-c2cccc([N+](=O)[O-])c2)o1,i,i,i,i,i,/,/,/,/
CCOc1ccccc1NC(=O)COC(=O)C1CC(=O)N(c2c(C)cccc2C)C1 (centres undefined),i,28*,i,i,i,i,i,i,i
CCN(CC)S(=O)(=O)c1ccc2oc(C(=O)O)c(C)c2c1,i,i,i,i,i,/,/,/,/
COC(=O)c1ccccc1NC(=O)CSc1nc2cccnc2n1C,i,i,i,i,i,/,/,/,/
O=C(O)c1cc([N+](=O)[O-])ccc1N1CCCCC1,i,i,i,i,i,/,/,/,/
Cc1[nH]c(C(=O)N/N=C/c2ccc(N(C)C)cc2)c(C)c1C(=O)N/N=C/c1ccc(N(C)C)cc1,i,i,i,i,i,/,/,/,/
O=C(NCC1CCCCC1)c1cccnc1Cl,i,i,i,i,i,/,/,/,/
COc1cccc(CN(C)C(=O)c2cc(COc3c(F)cccc3F)on2)c1,i,i,i,i,i,/,/,/,/
CC(=O)Oc1cc2oc(=O)c3c(c2cc1Cl)CCC3,i,i,i,i,i,/,/,/,/
Cc1cc(N2CCN(c3ccccc3)CC2)nc(N)n1,i,43*,i,i,i,252%*,i,i,i
CC(=Nc1ccccc1)c1sc2ccccc2c1O,i,61*,i,i,i,376%*,i,i,100*
CCN1C(=O)/C(=C/c2ccc(N3CCCC3)cc2)NC1=S,i,70*,i,i,i,i,0.02*,i,251*
COc1ccc2c(c1)CC/C(=C\Nc1ccc3c(c1)OCO3)C2=O,i,27*,i,i,i,i,i,i,i
CCOC(=O)C1=C(C)N(c2ccccc2)C(=O)C1CC(=O)O (centres undefined),i,i,i,i,i,/,/,/,/
CCOC(=O)Cn1c(-c2ccc(Cl)nc2)nc2ccccc21,i,i,i,i,i,/,/,/,/
